Results taken from paper PMC3895945 (Nuclear medicine and biology, 2013).

How the values were obtained:
[1] = In vivo metabolism studies of FET prodrugs in Fisher 344 rats; details: blood drawn 5 min after intravenous injection
Summary of the method: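 Fisher 344 rats received ~37 MBq radiolabeled test compound intravenously. Blood was drawn from the heart 5 min post-injection. 50 μL aliquots were deproteinized with 1 % picric acid and centrifuged at 12,000g. Supernatant was run on C-18 HPLC (CH3CN/0.1 % formic acid), and fractions were gamma-counted. Parent and radio-metabolites were identified by retention time.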

[2] = system: 9L tumors; experiment: In vivo biodistribution in Fisher rats with 9L glioma tumors; parameters: species or system Fischer 344 rats; details: for Tissue distribution Tumor: 9L tumor; for tumor uptake kinetics and retention: biodistribution 30 to 60 min, result in words; for Tumor/Blood / Tumor/Brain / Tumor/Muscle: ratio; for time to maximum uptake in the tumors: biodistribution, 9L tumors
[3] = In vitro metabolism; assay type: in vitro ADME, human
Summary of the method: (§1)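 Radiolabeled test compound (~3 MBq in 50 μL PBS) was added to 1.0 mL preheated blood or a PBS control at 37 °C. Rat blood was freshly drawn from anesthetized Fisher 344 rats into heparin (100 unit/mL); heparinized human blood had been stored at −70 °C. Aliquots taken at 5–120 min were deproteinized with 1 % picric acid and centrifuged. Supernatant was analysed by C-18 radio-HPLC. Percent intact compound versus time was fitted to first-order kinetics.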

[4] = In vitro metabolism; assay type: in vitro ADME, rat; details: for half-life: Fisher 344, rat, fresh heparinized rat whole blood
Summary of the method: as §1

[5] = system: 9L glioma cells; experiment: In vitro uptake studies in 9L cells; assay type: cell-based; details: for uptake in 9L cells: result in words; for uptake relative to that of FET: 9L glioma cells, 5-120 min incubation at 37 °C
Summary of the method: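 9L gliosarcoma cells were grown in DMEM with 10 % FBS (37 °C, 5 % CO2) and plated at 2.0 × 10^5 cells/well 24 h ahead. Cells were washed with warm PBS containing Ca2+/Mg2+, then given radiolabeled test compound in PBS (~500,000 cpm/mL/well) at 37 °C for 5, 30, 60 or 120 min. They were washed with ice-cold PBS, lysed in 0.1N NaOH and gamma-counted. Uptake was normalised to protein (modified Lowry) as %uptake/100 μg protein, in triplicate.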

[6] = system: 9L tumors; experiment: Dynamic small animal PET imaging in rats bearing 9L tumors; assay type: in vivo, Fisher rats; details: for maximum tumor-to-muscle ratio: PET region-of-interest analysis; for maximum tumor-to-muscle ratio / time to maximum tumor uptake: 9L tumors; for time to maximum tumor uptake / tumor uptake kinetics and retention: PET time-activity curves; for tumor uptake kinetics and retention: result in words
[7] = 30 min after intravenous injection
[8] = 60 min after intravenous injection
[9] = 30 min after intravenous injection, listed as FET-Ala([^18F]3)

CC(=O)N[C@@H](Cc1ccc(OCC[18F])cc1)C(=O)O [AcFET ([^18F]4), N-acetyl O-(2-[^18F]fluoroethyl)-L-tyrosine]
metabolized to FET [1]: 66% | Tissue distribution Tumor [2, 7]: 0.61 ± 0.13 % ID/g | Tissue distribution Tumor [2, 8]: 0.85 ± 0.09 % ID/g | Tissue distribution Blood [2, 7]: 0.69 ± 0.03 % ID/g | Tissue distribution Bone [2, 7]: 0.32 ± 0.01 % ID/g | Tissue distribution Brain [2, 7]: 0.26 ± 0.01 % ID/g | Tissue distribution Heart [2, 7]: 0.60 ± 0.03 % ID/g | Tissue distribution Kidney [2, 7]: 0.70 ± 0.07 % ID/g | Tissue distribution Liver [2, 7]: 0.64 ± 0.01 % ID/g | Tissue distribution Lung [2, 7]: 0.55 ± 0.04 % ID/g | Tissue distribution Muscle [2, 7]: 0.45 ± 0.02 % ID/g | Tissue distribution Pancreas [2, 7]: 2.54 ± 0.11 % ID/g | Tissue distribution Skin [2, 7]: 0.48 ± 0.01 % ID/g | Tissue distribution Spleen [2, 7]: 0.66 ± 0.02 % ID/g | Tissue distribution Blood [2, 8]: 0.62 ± 0.01 % ID/g | Tissue distribution Bone [2, 8]: 0.33 ± 0.01 % ID/g | Tissue distribution Brain [2, 8]: 0.36 ± 0.03 % ID/g | Tissue distribution Heart [2, 8]: 0.56 ± 0.02 % ID/g | Tissue distribution Kidney [2, 8]: 0.57 ± 0.05 % ID/g | Tissue distribution Liver [2, 8]: 0.56 ± 0.01 % ID/g | Tissue distribution Lung [2, 8]: 0.51 ± 0.01 % ID/g | Tissue distribution Muscle [2, 8]: 0.49 ± 0.01 % ID/g | Tissue distribution Pancreas [2, 8]: 2.23 ± 0.51 % ID/g | Tissue distribution Skin [2, 8]: 0.44 ± 0.01 % ID/g | Tissue distribution Spleen [2, 8]: 0.65 ± 0.06 % ID/g | tumor uptake kinetics and retention [2]: slower uptake kinetics | Tumor/Blood [2, 7]: 0.88 ± 0.19 | Tumor/Brain [2, 7]: 2.35 ± 0.51 | Tumor/Muscle [2, 7]: 1.36 ± 0.30 | Tumor/Blood [2, 8]: 1.37 ± 0.15 | Tumor/Brain [2, 8]: 2.36 ± 0.32 | Tumor/Muscle [2, 8]: 1.73 ± 0.19 | stability in human blood ([3]; human blood, 37 °C): completely stable | half-life [4]: 77.5 min | uptake in 9L cells [5]: negligible uptake | uptake relative to that of FET [5]: less than 1% | maximum tumor-to-muscle ratio [6]: < 5 | time to maximum tumor uptake [6]: 60 min | tumor uptake kinetics and retention [6]: slower kinetics

O=C[C@H]([18F])[C@@H](O)[C@H](O)[C@H](O)CO [FDG, 2-[^18F]fluoro-2-deoxy-D-glucose, reference compound]
tumor uptake kinetics and retention [6]: continuously increasing tumor uptake

N[C@@H](Cc1ccc(OCC[18F])cc1)C(=O)O [FET ([^18F]1), O-(2-[^18F]fluoroethyl)-L-tyrosine, reference compound]
uptake in 9L cells [5]: high uptake | maximum tumor-to-muscle ratio [6]: 5 | time to maximum tumor uptake [6]: ≤ 20 min | tumor uptake kinetics and retention [6]: long retention

C[C@H](NC(=O)[C@@H](N)Cc1ccc(OCC[18F])cc1)C(=O)O [FET-Ala ([^18F]3), O-(2-[^18F]fluoroethyl)-L-tyrosyl-L-alanine]
metabolized to FET [1]: 79% | Tissue distribution Tumor [2, 7]: 1.18 ± 0.10 % ID/g | Tissue distribution Tumor [2, 8]: 1.10 ± 0.29 % ID/g | Tissue distribution Blood [2, 7]: 0.72 ± 0.03 % ID/g | Tissue distribution Bone [2, 7]: 0.41 ± 0.03 % ID/g | Tissue distribution Brain [2, 7]: 0.31 ± 0.01 % ID/g | Tissue distribution Heart [2, 7]: 0.67 ± 0.03 % ID/g | Tissue distribution Kidney [2, 7]: 0.58 ± 0.02 % ID/g | Tissue distribution Liver [2, 7]: 0.66 ± 0.02 % ID/g | Tissue distribution Lung [2, 7]: 0.62 ± 0.02 % ID/g | Tissue distribution Muscle [2, 7]: 0.54 ± 0.01 % ID/g | Tissue distribution Pancreas [2, 7]: 3.06 ± 0.38 % ID/g | Tissue distribution Skin [2, 7]: 0.69 ± 0.20 % ID/g | Tissue distribution Spleen [2, 7]: 0.74 ± 0.06 % ID/g | Tissue distribution Blood [2, 8]: 0.72 ± 0.03 % ID/g | Tissue distribution Bone [2, 8]: 0.46 ± 0.03 % ID/g | Tissue distribution Brain [2, 8]: 0.38 ± 0.02 % ID/g | Tissue distribution Heart [2, 8]: 0.66 ± 0.03 % ID/g | Tissue distribution Kidney [2, 8]: 0.57 ± 0.02 % ID/g | Tissue distribution Liver [2, 8]: 0.65 ± 0.02 % ID/g | Tissue distribution Lung [2, 8]: 0.61 ± 0.03 % ID/g | Tissue distribution Muscle [2, 8]: 0.60 ± 0.03 % ID/g | Tissue distribution Pancreas [2, 8]: 3.52 ± 0.26 % ID/g | Tissue distribution Skin [2, 8]: 0.73 ± 0.16 % ID/g | Tissue distribution Spleen [2, 8]: 0.71 ± 0.03 % ID/g | tumor uptake kinetics and retention [2]: long retention | time to maximum uptake in the tumors [2]: ≤ 30 min | Tumor/Blood [2, 7]: 1.6 | Tumor/Brain [2, 7]: 3.8 | Tumor/Muscle [2, 7]: 2.2 | Tumor/Blood [2, 9]: 1.64 ± 0.15 | Tumor/Brain [2, 9]: 3.81 ± 0.35 | Tumor/Muscle [2, 9]: 2.18 ± 0.19 | Tumor/Blood [2, 8]: 1.53 ± 0.41 | Tumor/Brain [2, 8]: 2.89 ± 0.78 | Tumor/Muscle [2, 8]: 1.83 ± 0.49 | half-life ([3]; human, heparinized human whole blood): 0.8 min | half-life [4]: 5.8 min | uptake in 9L cells [5]: negligible uptake | uptake relative to that of FET [5]: less than 1% | maximum tumor-to-muscle ratio [6]: 5 | time to maximum tumor uptake [6]: ≤ 20 min | tumor uptake kinetics and retention [6]: long retention

N[C@@H](Cc1ccc(OCC[18F])cc1)C(=O)NCC(=O)O [FET-Gly ([^18F]2), O-(2-[^18F]fluoroethyl)-L-tyrosyl-L-glycine]
metabolized to FET [1]: 72% | Tissue distribution Tumor [2, 7]: 0.81 ± 0.30 % ID/g | Tissue distribution Tumor [2, 8]: 0.56 ± 0.33 % ID/g | Tissue distribution Blood [2, 7]: 0.72 ± 0.02 % ID/g | Tissue distribution Bone [2, 7]: 0.41 ± 0.01 % ID/g | Tissue distribution Brain [2, 7]: 0.33 ± 0.02 % ID/g | Tissue distribution Heart [2, 7]: 0.67 ± 0.03 % ID/g | Tissue distribution Kidney [2, 7]: 0.57 ± 0.01 % ID/g | Tissue distribution Liver [2, 7]: 0.67 ± 0.02 % ID/g | Tissue distribution Lung [2, 7]: 0.59 ± 0.01 % ID/g | Tissue distribution Muscle [2, 7]: 0.52 ± 0.04 % ID/g | Tissue distribution Pancreas [2, 7]: 2.74 ± 0.39 % ID/g | Tissue distribution Skin [2, 7]: 0.44 ± 0.03 % ID/g | Tissue distribution Spleen [2, 7]: 0.76 ± 0.05 % ID/g | Tissue distribution Blood [2, 8]: 0.74 ± 0.06 % ID/g | Tissue distribution Bone [2, 8]: 0.45 ± 0.04 % ID/g | Tissue distribution Brain [2, 8]: 0.47 ± 0.06 % ID/g | Tissue distribution Heart [2, 8]: 0.68 ± 0.05 % ID/g | Tissue distribution Kidney [2, 8]: 0.57 ± 0.05 % ID/g | Tissue distribution Liver [2, 8]: 0.66 ± 0.05 % ID/g | Tissue distribution Lung [2, 8]: 0.62 ± 0.06 % ID/g | Tissue distribution Muscle [2, 8]: 0.67 ± 0.06 % ID/g | Tissue distribution Pancreas [2, 8]: 2.92 ± 0.44 % ID/g | Tissue distribution Skin [2, 8]: 0.46 ± 0.01 % ID/g | Tissue distribution Spleen [2, 8]: 0.80 ± 0.12 % ID/g | washout from 9L tumors ([2]; at 60 min (from 30 min)): 31% | time to maximum uptake in the tumors [2]: ≤ 30 min | Tumor/Blood [2, 7]: 1.13 ± 0.42 | Tumor/Brain [2, 7]: 2.45 ± 0.92 | Tumor/Muscle [2, 7]: 1.56 ± 0.59 | Tumor/Blood [2, 8]: 0.76 ± 0.45 | Tumor/Brain [2, 8]: 1.19 ± 0.72 | Tumor/Muscle [2, 8]: 0.84 ± 0.50 | t1/2 Human blood ([3]; hydrolysis to FET in human blood at 37 °C, average of two experiments): 22.7 min | t1/2 Rat blood ([4]; hydrolysis to FET in rat blood at 37 °C, average of two experiments): 17.3 min | uptake in 9L cells [5]: negligible uptake | uptake relative to that of FET [5]: less than 1% | maximum tumor-to-muscle ratio [6]: 5 | time to maximum tumor uptake [6]: ≤ 20 min | tumor uptake kinetics and retention [6]: washout
